Reference: ChEMBL document CHEMBL3098111, “Discovery of 2,5-diarylnicotinamides as selective orexin-2 receptor antagonists (2-SORAs)” (Bioorg Med Chem Lett, 2013)
Activity calls are given as the source filed them. The calls are words filed in the database; no cut-off is given here.

Experiments:
[1] = target: GABA-A receptor; alpha-1/beta-3/gamma-2 (Homo sapiens) (UniProt P14867+P18507+P28472); experiment: Inhibition of human GABA alpha1beta3gamma2 receptor at 10 uM relative to control; assay type: protein-complex assay
[2] = target: Endothelin receptor type B (Homo sapiens) (UniProt P24530); experiment: Inhibition of human ETB receptor at 10 uM relative to control
D(3) dopamine receptor = D(3) dopamine receptor (Homo sapiens, UniProt P35462); experiment: Inhibition of human dopamine D3 receptor at 1 uM relative to control
[3] = target: Type-2 angiotensin II receptor (Homo sapiens) (UniProt P50052); experiment: Inhibition of human angiotensin AT2 receptor at 10 uM relative to control
[4] = target: Type-1 angiotensin II receptor (Homo sapiens) (UniProt P30556); experiment: Inhibition of human angiotensin AT1 receptor at 10 uM relative to control
[5] = target: Androgen receptor (Rattus norvegicus) (UniProt P15207); experiment: Inhibition of rat androgen receptor at 10 uM relative to control
[6] = target: Receptor-type tyrosine-protein phosphatase C (Homo sapiens) (UniProt P08575); experiment: Inhibition of human CD45 at 10 uM relative to control
[7] = target: Tyrosine-protein phosphatase non-receptor type 2 (Homo sapiens) (UniProt P17706); experiment: Inhibition of human TCPTP at 10 uM relative to control
[8] = target: Proto-oncogene tyrosine-protein kinase Src (Homo sapiens) (UniProt P12931); experiment: Inhibition of human SRC at 10 uM relative to control
[9] = target: cGMP-dependent 3',5'-cyclic phosphodiesterase (Homo sapiens) (UniProt O00408); experiment: Inhibition of human PDE2 at 100 uM relative to control
Bos taurus = species: Bos taurus; experiment: Inhibition of bovine PDE1 at 100 uM relative to control
Caspase-8 (Homo sapiens) = Caspase-8 (Homo sapiens) (UniProt Q14790); experiment: Inhibition of human caspase 8 at 10 uM relative to control
Caspase-3 (Homo sapiens) = Caspase-3 (Homo sapiens) (UniProt P42574); experiment: Inhibition of human caspase 3 at 10 uM relative to control
[10] = target: Polyunsaturated fatty acid lipoxygenase ALOX12 (Homo sapiens) (UniProt P18054); experiment: Inhibition of human 12-lipoxygenase at 10 uM relative to control
Oryctolagus cuniculus = species: Oryctolagus cuniculus; experiment: Inhibition of rabbit monoamine transporter at 10 uM relative to control
Rattus norvegicus [11] = experiment: Antiinsomnic activity in rat EEG model assessed as decrease in active wake time at 15 mg/kg, po; assay type: functional, organism-based; set-up: dose 15 mg/kg
In short: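 Rats with EEG telemetry given 15 mg/kg orally during their active period, vehicle 20% Vitamin E TPGS in water. Sleep architecture (active wake, light sleep, delta and REM sleep) scored from EEG.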

[12] = target: Vasopressin V2 receptor (Homo sapiens) (UniProt P30518); experiment: Inhibition of human V2 receptor at 10 uM relative to control
[13] = target: Vasopressin V1a receptor (Homo sapiens) (UniProt P37288); experiment: Inhibition of human V1A receptor at 10 uM relative to control
[14] = target: Thyrotropin-releasing hormone receptor (Rattus norvegicus) (UniProt Q01717); experiment: Inhibition of rat TRH receptor at 10 uM relative to control
[15] = target: Neuromedin-K receptor (Homo sapiens) (UniProt P29371); experiment: Inhibition of human NK3 receptor at 10 uM relative to control
[16] = target: Substance-P receptor (Homo sapiens) (UniProt P25103); experiment: Inhibition of human NK1 receptor at 10 uM relative to control
[17] = target: Somatostatin receptor type 5 (Homo sapiens) (UniProt P35346); experiment: Inhibition of human SST5 receptor at 10 uM relative to control
Rattus norvegicus [18] = species: Rattus norvegicus; experiment: Inhibition of rat sodium channel site 2 at 10 uM relative to control
[19] = target: 5-hydroxytryptamine receptor 2B (Homo sapiens, UniProt P41595); experiment: Inhibition of human 5-HT2B receptor at 10 nM relative to control
[20] = target: T1, 5-hydroxytryptamine receptor 1A (Homo sapiens) (UniProt P08908); experiment: Inhibition of human 5-HT1A receptor at 1 uM relative to control
T1 sequence (whole entry): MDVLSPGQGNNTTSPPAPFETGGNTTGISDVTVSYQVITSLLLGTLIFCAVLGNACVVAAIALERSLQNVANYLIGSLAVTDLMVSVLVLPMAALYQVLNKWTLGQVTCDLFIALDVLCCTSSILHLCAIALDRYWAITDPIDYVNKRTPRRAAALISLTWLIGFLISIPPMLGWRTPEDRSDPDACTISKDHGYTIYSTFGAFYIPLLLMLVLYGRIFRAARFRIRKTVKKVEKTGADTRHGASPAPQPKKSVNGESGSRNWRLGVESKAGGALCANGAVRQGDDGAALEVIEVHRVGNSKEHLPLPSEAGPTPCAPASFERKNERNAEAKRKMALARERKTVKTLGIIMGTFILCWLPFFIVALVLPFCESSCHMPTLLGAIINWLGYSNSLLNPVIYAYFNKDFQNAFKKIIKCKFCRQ

Rattus norvegicus [21] = species: Rattus norvegicus; experiment: Inhibition of rat 5-HT1 receptor at 10 uM relative to control
[22] = target: Prostaglandin E2 receptor EP4 subtype (Homo sapiens) (UniProt P35408); experiment: Inhibition of human prostanoid EP4 receptor at 10 uM relative to control
[23] = target: Nociceptin receptor (Homo sapiens) (UniProt P41146); experiment: Inhibition of human ORL1 receptor at 10 uM relative to control
Mu-type opioid receptor = Mu-type opioid receptor (Homo sapiens, UniProt P35372); experiment: Inhibition of human mu opioid receptor at 1 uM relative to control
[24] = target: Kappa-type opioid receptor (Homo sapiens) (UniProt P41145); experiment: Inhibition of human kappa opioid receptor at 10 uM relative to control
[25] = target: Muscarinic acetylcholine receptor M5 (Homo sapiens) (UniProt P08912); experiment: Inhibition of human muscarinic M5 receptor at 10 uM relative to control
[26] = target: Muscarinic acetylcholine receptor M4 (Homo sapiens) (UniProt P08173); experiment: Inhibition of human muscarinic M4 receptor at 10 uM relative to control
[27] = target: Melanocortin receptor 5 (Homo sapiens) (UniProt P33032); experiment: Inhibition of human MC5 receptor at 10 uM relative to control
Gallus gallus = species: Gallus gallus; experiment: Inhibition of chicken MT receptor at 10 uM relative to control
[28] = target: Insulin receptor (Rattus norvegicus) (UniProt P15127); experiment: Inhibition of rat insulin receptor at 10 uM relative to control
[29] = target: Histamine H1 receptor (Homo sapiens) (UniProt P35367); experiment: Inhibition of human histamine H1 receptor at 10 uM relative to control
[30] = target: Glutamate NMDA receptor (Rattus norvegicus) (UniProt P35439+Q00959+Q00960+Q00961+Q62645+Q8VHN2+Q9R1M7); experiment: Inhibition of rat NMDA receptor phencyclidine binding site at 10 uM relative to control; assay type: protein-complex assay
Rattus norvegicus [31] = species: Rattus norvegicus; experiment: Inhibition of rat AMPA receptor at 10 uM relative to control

Sequence of Nociceptin receptor (Homo sapiens) (P41146 whole entry): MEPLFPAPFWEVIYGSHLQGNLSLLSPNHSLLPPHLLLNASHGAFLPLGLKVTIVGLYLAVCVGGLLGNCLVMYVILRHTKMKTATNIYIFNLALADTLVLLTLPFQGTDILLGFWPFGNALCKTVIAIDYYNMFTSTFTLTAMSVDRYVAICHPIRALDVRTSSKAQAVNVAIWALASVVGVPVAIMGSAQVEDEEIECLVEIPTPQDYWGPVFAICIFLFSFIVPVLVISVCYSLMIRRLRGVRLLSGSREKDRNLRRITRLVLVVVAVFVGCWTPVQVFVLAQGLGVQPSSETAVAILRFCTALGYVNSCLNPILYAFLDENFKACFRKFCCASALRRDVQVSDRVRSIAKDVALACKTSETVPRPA
Sequence of Mu-type opioid receptor (P35372 whole entry): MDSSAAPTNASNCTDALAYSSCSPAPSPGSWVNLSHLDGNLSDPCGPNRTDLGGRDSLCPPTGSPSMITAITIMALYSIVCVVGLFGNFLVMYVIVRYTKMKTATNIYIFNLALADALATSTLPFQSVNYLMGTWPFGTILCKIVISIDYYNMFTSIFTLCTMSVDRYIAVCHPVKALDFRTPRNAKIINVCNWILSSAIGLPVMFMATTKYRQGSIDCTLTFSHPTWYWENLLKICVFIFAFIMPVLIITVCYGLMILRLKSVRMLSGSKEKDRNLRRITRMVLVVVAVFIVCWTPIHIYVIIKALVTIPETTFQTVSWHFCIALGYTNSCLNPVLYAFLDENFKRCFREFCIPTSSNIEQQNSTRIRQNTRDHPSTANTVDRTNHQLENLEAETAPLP
Sequence of Polyunsaturated fatty acid lipoxygenase ALOX12 (Homo sapiens) (P18054 whole entry): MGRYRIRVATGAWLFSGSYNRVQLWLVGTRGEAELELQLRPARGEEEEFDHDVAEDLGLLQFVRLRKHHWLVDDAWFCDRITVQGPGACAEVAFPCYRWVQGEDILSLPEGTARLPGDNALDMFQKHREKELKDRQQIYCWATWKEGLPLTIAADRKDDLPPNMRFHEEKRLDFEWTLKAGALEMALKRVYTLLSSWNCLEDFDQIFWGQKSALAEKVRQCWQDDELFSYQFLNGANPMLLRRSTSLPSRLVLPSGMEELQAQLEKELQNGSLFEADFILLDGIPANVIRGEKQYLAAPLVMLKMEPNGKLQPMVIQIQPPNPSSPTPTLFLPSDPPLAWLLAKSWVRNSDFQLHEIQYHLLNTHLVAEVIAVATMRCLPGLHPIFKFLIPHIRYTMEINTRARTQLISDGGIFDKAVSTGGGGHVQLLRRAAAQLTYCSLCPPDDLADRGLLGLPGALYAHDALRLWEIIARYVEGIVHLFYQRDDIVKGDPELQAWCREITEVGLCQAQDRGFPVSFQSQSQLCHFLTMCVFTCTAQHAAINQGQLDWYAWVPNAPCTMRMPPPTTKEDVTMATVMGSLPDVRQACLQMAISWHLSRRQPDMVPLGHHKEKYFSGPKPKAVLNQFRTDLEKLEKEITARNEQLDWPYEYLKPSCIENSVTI
Sequence of Type-1 angiotensin II receptor (Homo sapiens) (P30556 whole entry): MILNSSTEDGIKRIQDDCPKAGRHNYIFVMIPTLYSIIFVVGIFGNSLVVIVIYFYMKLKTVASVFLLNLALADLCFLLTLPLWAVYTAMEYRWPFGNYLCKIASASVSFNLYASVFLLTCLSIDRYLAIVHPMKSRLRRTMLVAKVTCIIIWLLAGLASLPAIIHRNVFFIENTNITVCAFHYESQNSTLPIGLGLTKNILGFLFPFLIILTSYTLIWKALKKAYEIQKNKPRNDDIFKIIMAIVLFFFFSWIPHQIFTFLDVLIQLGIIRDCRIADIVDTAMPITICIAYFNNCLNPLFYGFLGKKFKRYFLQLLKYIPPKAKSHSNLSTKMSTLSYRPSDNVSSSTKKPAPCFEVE
Sequence of D(3) dopamine receptor (P35462 whole entry): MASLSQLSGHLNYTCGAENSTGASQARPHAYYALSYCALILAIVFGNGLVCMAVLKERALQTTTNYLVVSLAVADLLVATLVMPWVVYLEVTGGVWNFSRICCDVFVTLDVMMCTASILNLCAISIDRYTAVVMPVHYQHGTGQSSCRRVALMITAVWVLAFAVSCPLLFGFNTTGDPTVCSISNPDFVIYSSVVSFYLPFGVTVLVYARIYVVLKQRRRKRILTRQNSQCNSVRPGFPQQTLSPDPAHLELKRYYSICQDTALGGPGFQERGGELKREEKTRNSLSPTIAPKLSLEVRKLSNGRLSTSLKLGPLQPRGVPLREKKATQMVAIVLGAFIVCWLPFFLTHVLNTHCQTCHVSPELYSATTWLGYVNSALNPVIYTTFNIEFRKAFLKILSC
Sequence of cGMP-dependent 3',5'-cyclic phosphodiesterase (Homo sapiens) (O00408 whole entry): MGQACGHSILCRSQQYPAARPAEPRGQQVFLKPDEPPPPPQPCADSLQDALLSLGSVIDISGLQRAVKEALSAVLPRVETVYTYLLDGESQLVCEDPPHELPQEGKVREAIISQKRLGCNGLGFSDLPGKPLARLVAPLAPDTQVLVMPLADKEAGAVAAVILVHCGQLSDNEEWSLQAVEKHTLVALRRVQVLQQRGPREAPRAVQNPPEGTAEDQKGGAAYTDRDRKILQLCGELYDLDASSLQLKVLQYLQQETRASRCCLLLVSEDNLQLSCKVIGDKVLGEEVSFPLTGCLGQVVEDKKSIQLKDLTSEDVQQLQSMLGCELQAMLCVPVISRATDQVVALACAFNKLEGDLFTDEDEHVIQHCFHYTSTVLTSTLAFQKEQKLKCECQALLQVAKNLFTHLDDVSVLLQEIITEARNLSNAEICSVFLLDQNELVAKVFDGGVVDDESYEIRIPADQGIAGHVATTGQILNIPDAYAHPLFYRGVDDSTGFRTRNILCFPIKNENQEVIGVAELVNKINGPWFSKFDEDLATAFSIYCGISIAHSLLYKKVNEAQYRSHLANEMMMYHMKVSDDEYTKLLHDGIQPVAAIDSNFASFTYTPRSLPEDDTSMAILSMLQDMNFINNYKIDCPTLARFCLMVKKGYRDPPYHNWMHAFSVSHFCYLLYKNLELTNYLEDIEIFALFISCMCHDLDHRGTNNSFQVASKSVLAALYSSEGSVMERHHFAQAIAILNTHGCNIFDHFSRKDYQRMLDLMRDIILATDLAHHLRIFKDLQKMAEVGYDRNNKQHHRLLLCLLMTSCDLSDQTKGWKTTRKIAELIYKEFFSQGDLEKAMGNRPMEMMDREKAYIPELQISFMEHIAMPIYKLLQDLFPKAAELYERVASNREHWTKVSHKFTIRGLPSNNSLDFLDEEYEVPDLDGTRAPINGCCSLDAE
Sequence of 5-hydroxytryptamine receptor 2B (P41595 whole entry): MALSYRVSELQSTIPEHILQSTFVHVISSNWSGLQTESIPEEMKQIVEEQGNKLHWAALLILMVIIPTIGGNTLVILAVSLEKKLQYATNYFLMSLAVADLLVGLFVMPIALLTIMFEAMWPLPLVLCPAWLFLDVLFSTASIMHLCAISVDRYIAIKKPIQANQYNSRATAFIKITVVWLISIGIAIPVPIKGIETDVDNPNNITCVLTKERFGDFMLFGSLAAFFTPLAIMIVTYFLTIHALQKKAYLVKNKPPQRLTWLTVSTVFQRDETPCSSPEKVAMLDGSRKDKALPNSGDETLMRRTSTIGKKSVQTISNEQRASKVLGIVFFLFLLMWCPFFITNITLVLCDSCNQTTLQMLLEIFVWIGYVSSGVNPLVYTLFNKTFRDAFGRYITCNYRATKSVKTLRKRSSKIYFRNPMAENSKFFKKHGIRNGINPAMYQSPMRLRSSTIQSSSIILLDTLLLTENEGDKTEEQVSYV
Sequence of Type-2 angiotensin II receptor (Homo sapiens) (P50052 whole entry): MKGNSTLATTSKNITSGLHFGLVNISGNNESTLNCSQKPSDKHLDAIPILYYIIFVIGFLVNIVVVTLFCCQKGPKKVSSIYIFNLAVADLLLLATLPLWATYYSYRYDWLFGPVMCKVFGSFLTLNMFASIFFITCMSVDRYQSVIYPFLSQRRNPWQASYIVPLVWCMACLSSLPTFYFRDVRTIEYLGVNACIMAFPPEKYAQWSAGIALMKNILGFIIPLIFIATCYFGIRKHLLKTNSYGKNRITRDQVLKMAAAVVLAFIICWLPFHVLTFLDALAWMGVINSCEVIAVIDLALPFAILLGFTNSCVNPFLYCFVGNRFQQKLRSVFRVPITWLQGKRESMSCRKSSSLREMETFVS
Sequence of Caspase-8 (Homo sapiens) (Q14790 217-374 limits assumed): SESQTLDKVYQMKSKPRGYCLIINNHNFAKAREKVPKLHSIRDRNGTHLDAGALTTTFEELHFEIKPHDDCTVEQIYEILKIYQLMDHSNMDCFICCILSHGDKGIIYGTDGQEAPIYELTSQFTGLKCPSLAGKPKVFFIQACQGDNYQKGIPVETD
Sequence of Caspase-8 (Homo sapiens) (Q14790 385-479 limits assumed): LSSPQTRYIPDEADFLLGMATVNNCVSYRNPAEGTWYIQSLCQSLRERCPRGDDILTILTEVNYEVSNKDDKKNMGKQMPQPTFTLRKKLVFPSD
Sequence of Endothelin receptor type B (Homo sapiens) (P24530 whole entry): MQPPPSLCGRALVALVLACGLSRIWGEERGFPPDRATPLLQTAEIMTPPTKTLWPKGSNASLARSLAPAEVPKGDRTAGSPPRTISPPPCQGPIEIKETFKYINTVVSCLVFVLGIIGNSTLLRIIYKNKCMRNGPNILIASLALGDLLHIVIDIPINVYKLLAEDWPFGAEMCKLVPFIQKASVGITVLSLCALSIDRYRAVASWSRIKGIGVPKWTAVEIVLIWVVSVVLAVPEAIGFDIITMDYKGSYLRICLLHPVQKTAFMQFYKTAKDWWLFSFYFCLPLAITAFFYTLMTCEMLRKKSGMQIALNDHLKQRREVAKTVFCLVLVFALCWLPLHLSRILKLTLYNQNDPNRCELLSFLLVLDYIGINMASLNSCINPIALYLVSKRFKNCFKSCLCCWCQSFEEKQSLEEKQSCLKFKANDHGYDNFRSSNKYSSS
Sequence of Caspase-3 (Homo sapiens) (P42574 29-175 limits assumed): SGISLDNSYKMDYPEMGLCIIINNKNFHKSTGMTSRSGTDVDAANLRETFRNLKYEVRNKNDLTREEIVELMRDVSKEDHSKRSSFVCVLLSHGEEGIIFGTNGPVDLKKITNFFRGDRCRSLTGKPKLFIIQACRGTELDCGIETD
Sequence of Caspase-3 (Homo sapiens) (P42574 176-277 limits assumed): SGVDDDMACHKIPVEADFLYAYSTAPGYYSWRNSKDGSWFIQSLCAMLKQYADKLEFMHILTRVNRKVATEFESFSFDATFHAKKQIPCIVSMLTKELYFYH

inhibition [1]: 21% | inhibition [2]: 8% | inhibition (D(3) dopamine receptor): 19% | inhibition [3]: 18% | inhibition [4]: 14% | inhibition [5]: 7% | inhibition [6]: -1% | inhibition [7]: 4% | inhibition [8]: -5% | inhibition [9]: 4% | inhibition (Bos taurus): -3% | inhibition (Caspase-8 (Homo sapiens)): -1% | inhibition (Caspase-3 (Homo sapiens)): -1% | inhibition [10]: 11% | inhibition (Oryctolagus cuniculus): 52% | inhibition [12]: 0% | inhibition [13]: 0% | inhibition [14]: -3% | inhibition [15]: 13% | inhibition [16]: 26% | inhibition [17]: 14% | inhibition (Rattus norvegicus [18]): 39% | inhibition [19]: 6% | inhibition [20]: 41% | inhibition (Rattus norvegicus [21]): 36% | inhibition [22]: 19% | inhibition [23]: 9% | inhibition (Mu-type opioid receptor): 26% | inhibition [24]: 9% | inhibition [25]: 1% | inhibition [26]: 7% | inhibition [27]: 9% | inhibition (Gallus gallus): 22% | inhibition [28]: -5% | inhibition [29]: 10% | inhibition [30]: 5% | inhibition (Rattus norvegicus [31]): 9%
Compound: COc1ccc(CNC(=O)c2cc(-c3cc(Cl)cc(Cl)c3)cnc2-c2cccnc2)cc1OC
Activity (Rattus norvegicus [11]): Active
